Data from ChEMBL document CHEMBL1132930, “Characterization of the binding site of the histamine H(3) receptor. 2. Synthesis, in vitro pharmacology, and QSAR of a series of monosubstituted benzyl analogues of thioperamide” (J Med Chem, 2000).

The compounds below were run against Histamine H3 receptor (Cavia porcellus, UniProt Q9JI35) (assay: In vitro histamine H3 receptor antagonist activity was determined on guinea pig jejunum). Settings: read-out: pA2 (converted).
Type: functional, tissue-based
Procedure, shortened: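 Guinea pig jejunum preparations, electrically stimulated to give contractile responses (acetylcholine release). H3 agonists inhibit these responses in a concentration-dependent way. Antagonist pA2 derived from that agonist inhibition, per a previously described method.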

Chain of Histamine H3 receptor (Q9JI35 whole entry): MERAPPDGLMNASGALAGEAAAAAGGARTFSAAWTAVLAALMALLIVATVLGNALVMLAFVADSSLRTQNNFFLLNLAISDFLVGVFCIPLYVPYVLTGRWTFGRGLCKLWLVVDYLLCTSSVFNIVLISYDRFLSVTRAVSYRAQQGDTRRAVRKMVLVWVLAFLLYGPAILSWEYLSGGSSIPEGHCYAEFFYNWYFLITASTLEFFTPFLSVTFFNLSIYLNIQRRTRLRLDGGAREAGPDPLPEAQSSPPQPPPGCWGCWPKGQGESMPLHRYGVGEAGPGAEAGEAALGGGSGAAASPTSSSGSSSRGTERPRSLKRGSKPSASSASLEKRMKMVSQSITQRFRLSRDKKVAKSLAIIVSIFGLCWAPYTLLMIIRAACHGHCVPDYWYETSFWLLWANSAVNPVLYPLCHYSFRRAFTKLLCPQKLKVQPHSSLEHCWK

Point of comparison: Cc1ccccc1C/N=C(\S)N1CCC(c2c[nH]cn2)CC1, Kb 95.5 nM. Against it:
- S=C(NCc1ccc(Br)cc1)N1CCC(c2c[nH]cn2)CC1 — 3.5-fold higher, 339 nM
- Fc1cccc(C/N=C(\S)N2CCC(c3c[nH]cn3)CC2)c1 — 3.8-fold higher, 363 nM
- S=C(NCc1ccccc1Br)N1CCC(c2c[nH]cn2)CC1 — 6.6-fold lower, 14.5 nM
- S=C(NCc1cccc(Br)c1)N1CCC(c2c[nH]cn2)CC1 — 2.8-fold lower, 33.9 nM
- S=C(NCc1ccccc1)N1CCC(c2c[nH]cn2)CC1 — 2-fold lower, 47.9 nM
- Fc1ccccc1C/N=C(\S)N1CCC(c2c[nH]cn2)CC1 — 9.5-fold higher, 912 nM
- Fc1ccc(C/N=C(\S)N2CCC(c3c[nH]cn3)CC2)cc1 — 5.9-fold higher, 562 nM
- CC(C)(C)c1ccccc1C/N=C(\S)N1CCC(c2c[nH]cn2)CC1 — 3.3-fold lower, 28.8 nM
- S=C(NCc1cccc(Cl)c1)N1CCC(c2c[nH]cn2)CC1 — 2.5-fold lower, 38.9 nM
- S=C(NCc1ccccc1I)N1CCC(c2c[nH]cn2)CC1 — 13-fold lower, 7.41 nM
- S=C(NCc1cccc(I)c1)N1CCC(c2c[nH]cn2)CC1 — 6-fold lower, 15.8 nM
- S=C(NCc1ccccc1Cl)N1CCC(c2cnc[nH]2)CC1 — 15-fold lower, 6.17 nM
- S=C(NCc1ccc(Cl)cc1)N1CCC(c2c[nH]cn2)CC1 — 1.5-fold lower, 61.7 nM
- S=C(NCc1ccc(I)cc1)N1CCC(c2c[nH]cn2)CC1 — 1.7-fold higher, 166 nM

Each compound was assayed against Histamine H3 receptor (Cavia porcellus) (UniProt Q9JI35). Settings: Jejunum.
Chain of Histamine H3 receptor (Cavia porcellus) (Q9JI35 whole entry): as above

C[C@@H](N)Cc1c[nH]cn1 gave a pD2 of 7.8.
